Test [1] can be described thus: Inhibition of amyloid beta (1 to 40) aggregation by beta amyloid self seeding radioassay. The method in brief:
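Aβ(1-40) at 30 μM unlabeled, plus a tracer amount of 125I-Aβ(1-40), incubated with compound in 50 mM NaPi, 150 mM NaCl, 1 M urea, 0.02% w/v NaN3, pH 7.5. Radiolabeled fibrils retained on a 0.2 µm filter were measured. Eight compound concentrations were tested, and IC50 was taken by logit transformation of the titration curves. Values are the average of two separate experiments.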

Test [2] can be described thus: Inhibition of amyloid beta (1 to 40) aggregation by beta amyloid self seeding thioflavin T assay. Summed up:
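Compound was incubated with 30 μM Aβ(1-40) in 50 mM NaPi, 150 mM NaCl, 1 M urea, 0.02% w/v NaN3, pH 7.5. Thioflavin T at 5 µM was added after fibril formation, and fluorescence was read as β-sheet fibril content. IC50 came from eight concentrations by logit transformation of the titration curves. Values are the mean of two separate experiments.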

In test [3] the test system is Mus musculus. Kind of test: Reduction in senile plaque load in Tg2576 mouse overexpressing human betaAPP695SWE at 200 mg/kg/day, po administered with chow for 7 months. Format: functional. Set-up: scale not given: the % may be the effect or the level left.
Test [4] concerns Mus musculus. Kind of test: Reduction in mean senile plaque area in Tg2576 mouse overexpressing human betaAPP695SWE at 200 mg/kg/day, po administered with chow. Format: functional. More on the design: scale not given: the % may be the effect or the level left.
Test [5] can be described thus: Inhibition of amyloid beta (1 to 40) aggregation assessed as appearance of smaller fragmented amyloid beta species at 50 uM by atomic force microscopy study.

Among the data in ChEMBL document CHEMBL1143331, “The synthesis and structure-activity relationship of substituted N-phenyl anthranilic acid analogs as amyloid aggregation inhibitors” (Bioorg Med Chem Lett, 2009) are IC50 and Activity values, retold here.

The source made the active and inactive calls. The rule behind the calls is not given here.

With `O=C(O)c1ccccc1Nc1ccc(CCCc2cccc(Cl)c2)cc1`, the IC50 in test [1] came to 4 µM; in test [2], 3 µM.

As for `Cc1ccc(CCCc2ccc(Nc3cc(F)ccc3C(=O)O)cc2)cc1C`, the IC50 in test [1] was found to be 12 µM; in test [2], 5.4 µM.

Consider `COc1ccc(CCc2ccc(Nc3ccccc3C(=O)O)cc2)cc1`, for which the IC50 in test [1] and in test [2] was over 100 µM in each case.

As to `O=C(O)c1ccccc1Nc1ccc(CCc2ccccc2Cl)cc1`, the figures for the IC50 in test [1] and in test [2] were over 100 µM and 5 µM, respectively.

Turning to `O=C(O)c1ccc(C(F)(F)F)cc1Nc1ccc(CCc2ccc(Cl)c(Cl)c2)cc1`, the IC50 in test [1] was found to be 27 µM; in test [2], 4 µM.

Regarding `O=C(O)c1ccccc1Nc1ccc(CCc2cccc(Cl)c2)cc1`, the IC50 in test [1] is over 100 µM; in test [2], 19 µM.

On to `O=C(O)c1ccccc1Nc1ccc(CCCc2ccc(Cl)cc2Cl)cc1`, for which the IC50 in test [1] and in test [2] was 2 µM throughout.

`COc1ccc(CCCc2ccc(Nc3ccccc3C(=O)O)cc2)cc1`: the IC50 in test [1] worked out at 30 µM; in test [2], 17 µM.

Regarding `Cc1ccc(CCc2ccc(Nc3ccccc3C(=O)O)cc2)cc1C`, the half-maximal inhibitory concentration (IC50) in test [1] was over 100 µM; in test [2], 10 µM.

In the case of `COC(=O)c1ccc(Nc2ccc(CCc3ccc(Cl)c(Cl)c3)cc2)cc1`, the IC50 in test [1] and in test [2] was over 100 µM throughout.

Regarding `Cc1ccc(CCc2ccc(Nc3ccc([N+](=O)[O-])cc3C(=O)O)cc2)cc1C`, the 50% inhibitory concentration (IC50) in test [1] stood at 12 µM; in test [2] it was 2 µM.

As for `O=C(O)c1ccccc1Nc1ccc(CCc2ccc(F)c(C(F)(F)F)c2)cc1`, the half-inhibitory concentration (IC50) was over 100 µM in test [1] and 2 µM in test [2].

For `O=C(O)c1ccccc1Nc1ccc(CCCc2ccc(F)c(C(F)(F)F)c2)cc1`, the results for the IC50 in test [1] and in test [2] were 5 µM and 3 µM, respectively.

Regarding `O=C(O)c1cc([N+](=O)[O-])ccc1Nc1ccc(CCCc2ccc(Cl)c(Cl)c2)cc1`, the IC50 in test [1] is over 100 µM; in test [2], 1 µM.

For `O=C(O)c1cc(Nc2ccc(CCc3ccc(Cl)c(Cl)c3)cc2)ccc1C(F)(F)F`, the IC50 is over 100 µM in test [1] and 35 µM in test [2].

As for `Cc1ccc(CCCc2ccc(Nc3ccccc3C(=O)O)cc2)cc1`, the half-maximal inhibitory concentration (IC50) in test [1] is 9 µM; in test [2], 1 µM.

Take `O=C(O)c1ccccc1Nc1ccc(CCc2ccc(Cl)cc2Cl)cc1`: the figures for the IC50 in test [1] and in test [2] were over 100 µM and 51 µM, respectively.

On to `Cc1ccc(Nc2ccc(CCCc3ccc(C)c(C)c3)cc2)c(C(=O)O)c1`, for which the IC50 in test [1] is 16 µM; in test [2] it was 3 µM.

`Cc1ccc(Nc2ccc(CCc3ccc(Cl)c(Cl)c3)cc2)c(C(=O)O)c1`: the IC50 in test [1] is over 100 µM; in test [2], 2 µM.

Turning to `O=C(O)c1cc([N+](=O)[O-])ccc1Nc1ccc(CCc2ccccc2)cc1`, the IC50 in test [1] stood at 70 µM; in test [2], 1.5 µM.

For `COc1ccc(CCCc2ccc(Nc3cc(F)ccc3C(=O)O)cc2)cc1`, the half-inhibitory concentration (IC50) in test [1] is 14 µM; in test [2], 9 µM.

On to `O=C(O)c1ccccc1Nc1ccc(CCCc2ccccc2Cl)cc1`, for which the IC50 in test [1] was determined as 6 µM; in test [2] it was 2 µM.

For the compound `O=C(O)c1ccccc1Nc1ccc(CCN2CCC3CCCCC3C2)cc1` (stereo not given), the concentration for half-maximal inhibition (IC50) in test [1] is over 100 µM; in test [2] it was 1 µM.

`O=C(O)c1ccccc1Nc1ccc(CCc2ccccc2)cc1`: the values for the IC50 in test [1] and in test [2] were 60 µM and 10 µM, respectively.

For the compound `O=C(O)c1cc([N+](=O)[O-])ccc1Nc1ccc(CCc2ccc(F)c(F)c2)cc1`, the results for the half-maximal inhibitory concentration (IC50) in test [1] and in test [2] were 41 µM and 4 µM, respectively.

With `O=C(O)c1ccccc1Nc1ccc(CCc2ccc(Cl)c(Cl)c2)cc1`, the concentration for half-maximal inhibition (IC50) in test [1] is over 100 µM; in test [2], 2 µM. The figures for the Activity in the test with Mus musculus [3] and in the test on Mus musculus [4] were 44% and 2.1%, respectively. The result in test [5] was Active.

Turning to `O=C(O)c1cc([N+](=O)[O-])ccc1Nc1ccc(CCc2ccccc2Cl)cc1`, the concentration for half-maximal inhibition (IC50) in test [1] was 3 µM; in test [2], 0.5 µM.

As to `O=C(O)c1cccnc1Nc1ccc(CCCc2ccc(Cl)c(Cl)c2)cc1`, the IC50 in test [1] is 60 µM; in test [2], 5 µM.

Consider `O=C(O)c1ccccc1Nc1ccc(CCc2ccc(Cl)cc2)cc1`, for which the IC50 is over 100 µM in test [1] and 3 µM in test [2].

Take `O=C(O)c1ccccc1Nc1ccc(CCc2cccc(F)c2)cc1`: the IC50 in test [1] was over 100 µM; in test [2], 70 µM.

Take `O=C(O)c1ccccc1Nc1ccc(CCc2ccc(F)c(F)c2)cc1`: the IC50 in test [1] was over 100 µM; in test [2], 2 µM.

For the compound `O=C(O)c1ccccc1Nc1ccc(CCCc2ccc(Cl)cc2)cc1`, the concentration for half-maximal inhibition (IC50) in test [1] was found to be 3 µM; in test [2], 2 µM.

For `O=C(O)c1ccccc1Nc1ccc(CCCc2cccc(Br)c2)cc1`, the results for the concentration for half-maximal inhibition (IC50) in test [1] and in test [2] were 2 µM and 3 µM, respectively.

Consider `O=C(O)c1cc(Nc2ccc(CCc3ccc(Cl)c(Cl)c3)cc2)ccc1F`, for which the half-inhibitory concentration (IC50) in test [1] is over 100 µM; in test [2], 3 µM.

`Cc1ccc(CCCc2ccc(Nc3ccc([N+](=O)[O-])cc3C(=O)O)cc2)cc1C`: the concentration for half-maximal inhibition (IC50) was determined as 14 µM in test [1] and 6 µM in test [2].

With `Cc1ccc(Nc2ccc(CCCc3ccc(Cl)c(Cl)c3)cc2)c(C(=O)O)c1`, the IC50 in test [1] and in test [2] was over 100 µM each time.

As to `CCN(CC)c1ccc(CCCc2ccc(Nc3ccccc3C(=O)O)cc2)cc1`, the figures for the IC50 in test [1] and in test [2] were 3 µM and 1 µM, respectively.

`CCCCN(CCCC)c1ccc(CCc2ccc(Nc3ccc([N+](=O)[O-])cc3C(=O)O)cc2)cc1`: the 50% inhibitory concentration (IC50) in test [1] is 15 µM; in test [2] it was 1 µM.

For `O=C(O)c1cc([N+](=O)[O-])ccc1Nc1ccc(CCc2ccc(Cl)cc2Cl)cc1`, the IC50 turned out to be 17 µM in test [1] and 4 µM in test [2].

Take `CCN(CC)c1ccc(Nc2ccc(CCc3ccc(Cl)c(Cl)c3)cc2)c(C(=O)O)c1`: the figures for the IC50 in test [1] and in test [2] were over 100 µM and 53 µM, respectively.

Turning to `Cc1ccc(CCCc2ccc(Nc3ccc(F)cc3C(=O)O)cc2)cc1C`, the 50% inhibitory concentration (IC50) is over 100 µM in test [1] and 1 µM in test [2].

In the case of `O=C(O)c1c(Nc2ccc(CCc3ccc(Cl)c(Cl)c3)cc2)cccc1C(F)(F)F`, the figures for the half-maximal inhibitory concentration (IC50) in test [1] and in test [2] were 70 µM and 0.1 µM, respectively.

For the compound `O=C(O)c1cc(F)ccc1Nc1ccc(CCCc2ccc(Cl)c(Cl)c2)cc1`, the IC50 in test [1] was found to be 86 µM; in test [2] it was 1 µM.

For `O=C(O)c1cc([N+](=O)[O-])ccc1Nc1ccc(CCc2ccc(F)c(C(F)(F)F)c2)cc1`, the IC50 in test [1] is 3 µM; in test [2] it was 0.8 µM.

In the case of `O=C(O)c1ccccc1Nc1ccc(CCCc2ccccc2)cc1`, the IC50 stood at 14 µM in test [1] and 5 µM in test [2].

As to `O=C(O)c1ccccc1Nc1ccc(CCc2cc(Cl)cc(Cl)c2)cc1`, the concentration for half-maximal inhibition (IC50) is over 100 µM in test [1] and 15 µM in test [2].

`O=C(O)c1ccc(Nc2ccc(CCc3ccc(Cl)c(Cl)c3)cc2)cc1`: the half-maximal inhibitory concentration (IC50) in test [1] is over 100 µM; in test [2] it was 10 µM.

For `O=C(O)c1cccnc1Nc1ccc(CCc2ccc(Cl)c(Cl)c2)cc1`, the figures for the half-inhibitory concentration (IC50) in test [1] and in test [2] were 7 µM and 2 µM, respectively.

Turning to `O=C(O)c1cccc(C(F)(F)F)c1Nc1ccc(CCc2ccc(Cl)c(Cl)c2)cc1`, the concentration for half-maximal inhibition (IC50) in test [1] was over 100 µM; in test [2], 30 µM.

Take `O=C(O)c1cccc(Nc2ccc(CCc3ccc(Cl)c(Cl)c3)cc2)c1`: the results for the IC50 in test [1] and in test [2] were over 100 µM and 10 µM, respectively.

On to `O=C(O)c1ccccc1Nc1ccc(CCCc2ccc(F)c(F)c2)cc1`, for which the values for the IC50 in test [1] and in test [2] were 8 µM and 5 µM, respectively.

On to `Cc1ccc(CCCc2ccc(Nc3ccccc3C(=O)O)cc2)cc1C`, for which the half-maximal inhibitory concentration (IC50) in test [1] was 6 µM; in test [2], 3 µM.

In the case of `Cc1ccc(CCc2ccc(Nc3ccccc3C(=O)O)cc2)cc1Cl`, the 50% inhibitory concentration (IC50) turned out to be 88 µM in test [1] and 1 µM in test [2].

As for `O=C(O)c1cc([N+](=O)[O-])ccc1Nc1ccc(CCc2ccc(Cl)c(Cl)c2)cc1`, the half-maximal inhibitory concentration (IC50) is 43 µM in test [1] and 0.5 µM in test [2].

As for `O=C(O)c1cc([N+](=O)[O-])ccc1Nc1ccc(CCc2ccc(Cl)cc2)cc1`, the figures for the half-inhibitory concentration (IC50) in test [1] and in test [2] were 15 µM and 0.4 µM, respectively.

Take `O=C(O)c1cc([N+](=O)[O-])ccc1Nc1ccc(CCc2ccc(Cl)c(C(F)(F)F)c2)cc1`: the 50% inhibitory concentration (IC50) in test [1] is 16 µM; in test [2], 1 µM.

As for `O=C(O)c1ccccc1Nc1ccc(CCCc2cc(Cl)cc(Cl)c2)cc1`, the IC50 in test [1] and in test [2] was 3 µM in each case.

As to `COc1ccc(CCCc2ccc(Nc3ccc(F)cc3C(=O)O)cc2)cc1`, the 50% inhibitory concentration (IC50) in test [1] is 14 µM; in test [2], 10 µM.

For the compound `O=C(O)c1cc([N+](=O)[O-])ccc1Nc1ccc(CCc2cccc(Cl)c2)cc1`, the IC50 in test [1] worked out at 33 µM; in test [2], 0.3 µM.

For `Cc1ccc(CCCc2ccc(Nc3ncccc3C(=O)O)cc2)cc1C`, the IC50 in test [1] was 14 µM; in test [2], 9 µM.

As for `O=C(O)c1cc([N+](=O)[O-])ccc1Nc1ccc(CCN2CCC3CCCCC3C2)cc1` (stereo not given), the IC50 in test [1] is 5 µM; in test [2], 1 µM.

In general, IC50 refers to the concentration that inhibits the measured activity by half.
